Usually Ki stands for a measure of affinity in units of concentration, obtained from inhibition or displacement. A low value points to a stronger hold on the target.

This note sets out measurements from ChEMBL document CHEMBL1134607, “Synthesis and structure-activity relationships of a new model of arylpiperazines. Study of the 5-HT(1a)/alpha(1)-adrenergic receptor affinity by classical hansch analysis, artificial neural networks, and computational simulation of ligand recognition” (J Med Chem, 2001).

The target of experiment [1] is T1, 5-hydroxytryptamine receptor 1A (Rattus norvegicus, UniProt P19327).
T1 sequence (P19327 whole entry): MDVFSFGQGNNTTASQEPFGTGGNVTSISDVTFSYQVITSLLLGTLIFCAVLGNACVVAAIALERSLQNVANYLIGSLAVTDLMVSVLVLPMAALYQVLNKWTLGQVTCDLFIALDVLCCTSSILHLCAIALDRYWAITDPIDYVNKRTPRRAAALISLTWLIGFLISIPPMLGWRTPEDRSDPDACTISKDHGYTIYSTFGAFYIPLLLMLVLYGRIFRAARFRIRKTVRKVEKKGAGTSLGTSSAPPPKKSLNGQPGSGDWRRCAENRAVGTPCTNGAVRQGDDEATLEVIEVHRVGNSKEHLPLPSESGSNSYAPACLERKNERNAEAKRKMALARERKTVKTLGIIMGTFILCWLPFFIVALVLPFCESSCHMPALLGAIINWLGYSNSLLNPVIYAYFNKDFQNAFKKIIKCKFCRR
The experiment can be described thus: In vitro binding affinity towards 5-hydroxytryptamine 1A receptor in rat cerebral cortex membranes. The format is cell membranes, Membrane. The gist of the method: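 Rat cerebral cortex membranes, washed and preincubated 10 min at 37 °C. About 1 mg protein incubated 15 min at 37 °C with 0.6 nM [3H]8-OH-DPAT in 50 mM Tris-HCl pH 7.4 containing 10 nM clonidine and 30 nM prazosin. Nonspecific binding with 10 µM 5-HT. Triplicates, filtration, scintillation counting. Ki by Cheng-Prusoff from fitted IC50. Prescreen at 10^-6 M, full curves if displacement ≥55%.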

Experiment [2] concerns the target T2, Adrenergic receptor alpha-1 (Rattus norvegicus, UniProt P15823+P23944+P43140).
T2 sequence (P15823 whole entry): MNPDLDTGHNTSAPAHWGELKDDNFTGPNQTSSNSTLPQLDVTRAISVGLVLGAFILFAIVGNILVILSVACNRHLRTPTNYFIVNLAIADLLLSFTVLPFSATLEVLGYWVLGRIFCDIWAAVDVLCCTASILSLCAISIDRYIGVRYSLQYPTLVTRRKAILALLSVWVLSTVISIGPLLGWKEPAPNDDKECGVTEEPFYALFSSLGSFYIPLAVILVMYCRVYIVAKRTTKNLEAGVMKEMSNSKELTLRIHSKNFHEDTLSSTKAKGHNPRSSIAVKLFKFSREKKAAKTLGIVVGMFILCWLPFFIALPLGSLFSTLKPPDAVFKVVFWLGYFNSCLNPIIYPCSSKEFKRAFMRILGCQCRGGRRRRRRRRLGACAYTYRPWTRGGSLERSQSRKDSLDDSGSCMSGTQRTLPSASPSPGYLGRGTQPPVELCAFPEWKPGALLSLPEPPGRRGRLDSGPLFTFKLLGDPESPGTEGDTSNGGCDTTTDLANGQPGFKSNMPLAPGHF
T2 sequence (P23944 whole entry): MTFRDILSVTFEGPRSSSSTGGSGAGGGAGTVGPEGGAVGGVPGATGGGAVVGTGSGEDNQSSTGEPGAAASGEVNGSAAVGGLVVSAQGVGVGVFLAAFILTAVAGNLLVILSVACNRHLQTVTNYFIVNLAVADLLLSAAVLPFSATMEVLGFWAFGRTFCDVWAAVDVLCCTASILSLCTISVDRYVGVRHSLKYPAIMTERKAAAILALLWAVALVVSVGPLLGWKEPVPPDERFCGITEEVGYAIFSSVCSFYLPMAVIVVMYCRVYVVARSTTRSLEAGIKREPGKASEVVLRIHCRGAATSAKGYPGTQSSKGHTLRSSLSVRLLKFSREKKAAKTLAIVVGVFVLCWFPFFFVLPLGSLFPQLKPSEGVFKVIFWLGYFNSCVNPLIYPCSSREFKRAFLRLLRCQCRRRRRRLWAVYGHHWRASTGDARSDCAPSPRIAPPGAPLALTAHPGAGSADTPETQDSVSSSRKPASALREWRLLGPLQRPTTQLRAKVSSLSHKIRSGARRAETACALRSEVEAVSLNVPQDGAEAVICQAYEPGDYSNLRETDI
T2 sequence (P43140 whole entry): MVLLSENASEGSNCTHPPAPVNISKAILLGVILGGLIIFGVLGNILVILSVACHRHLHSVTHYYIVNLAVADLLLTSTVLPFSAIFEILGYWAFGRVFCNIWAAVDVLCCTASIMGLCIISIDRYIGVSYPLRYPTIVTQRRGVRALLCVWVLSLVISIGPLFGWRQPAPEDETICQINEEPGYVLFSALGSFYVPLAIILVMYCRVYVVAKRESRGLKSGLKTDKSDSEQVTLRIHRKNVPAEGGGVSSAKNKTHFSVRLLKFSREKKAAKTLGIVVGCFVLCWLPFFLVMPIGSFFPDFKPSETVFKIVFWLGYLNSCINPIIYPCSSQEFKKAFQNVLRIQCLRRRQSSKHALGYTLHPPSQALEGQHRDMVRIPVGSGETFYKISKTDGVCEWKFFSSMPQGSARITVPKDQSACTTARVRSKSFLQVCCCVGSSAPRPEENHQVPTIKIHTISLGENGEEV
Put plainly: In vitro binding affinity towards alpha-1 adrenergic receptor in rat cerebral cortex membranes. The class given is cell membranes, Membrane. In a few lines:
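Rat cerebral cortex membranes in 50 mM Tris-HCl, 10 mM MgCl2, pH 7.4. About 250 µg protein incubated 30 min at 25 °C with 0.2 nM [3H]prazosin. Nonspecific binding with 10 µM phentolamine. Triplicates, filtration, scintillation counting. Ki by Cheng-Prusoff from iteratively fitted IC50. Prescreen at 10^-6 M, dose-response curves if displacement ≥55%.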

As for `O=C1C2CCCN2C(=O)N1CCCN1CCN(c2cccc(Br)c2)CC1` (configuration not stated), the values for the Ki in experiment [1] and in experiment [2] were 34 nM and 25 nM, respectively.

Take `O=C1C2CCCCN2C(=O)N1CCCCN1CCN(c2ccccc2Br)CC1` (configuration not stated): the Ki in experiment [1] was 3.4 nM; in experiment [2] it was 6.2 nM.

In the case of `N#Cc1ccccc1N1CCN(CCCN2C(=O)C3CCCCN3C2=O)CC1` (configuration not stated), the values for the Ki in experiment [1] and in experiment [2] were 65 nM and 8.2 nM, respectively.

As for `CCCOC(=O)c1ccccc1N1CCN(CCCCN2C(=O)C3CCCN3C2=O)CC1` (configuration not stated), the Ki in experiment [1] was 4.8 nM; in experiment [2] it was 41 nM.

In the case of `N#Cc1ccccc1N1CCN(CCCCN2C(=O)C3CCCN3C2=O)CC1` (configuration not stated), the Ki stood at 4 nM in experiment [1] and 4.9 nM in experiment [2].

On to `CCS(=O)(=O)Nc1cccc(N2CCN(CCCCN3C(=O)C4CCCN4C3=O)CC2)c1` (configuration not stated), for which the Ki in experiment [2] is recorded as greater than 1000 nM.

Consider `CC(C)C(=O)Nc1cccc(N2CCN(CCCN3CC(=O)N4CCCC4C3=O)CC2)c1` (configuration not stated), for which the figures for the Ki in experiment [1] and in experiment [2] were 266 nM and 1440 nM, respectively.

For the compound `CCCCOc1ccccc1N1CCN(CCCN2CC(=O)N3CCCCC3C2=O)CC1` (configuration not stated), the inhibition constant (Ki) in experiment [1] is 92 nM; in experiment [2], 13 nM.

In the case of `Cc1ccccc1N1CCN(CCCCN2CC(=O)N3CCCCC3C2=O)CC1` (configuration not stated), the Ki in experiment [1] came out at 32 nM; in experiment [2], 27 nM.

Regarding `CCCOC(=O)c1ccccc1N1CCN(CCCCN2CC(=O)N3CCCCC3C2=O)CC1` (configuration not stated), the Ki in experiment [1] was 28 nM; in experiment [2] it was 392 nM.

`CCCOC(=O)c1ccccc1N1CCN(CCCN2C(=O)C3CCCCN3C2=O)CC1` (configuration not stated): the Ki was found to be 46 nM in experiment [1] and 13 nM in experiment [2].

In experiment [2], `Cc1ccccc1N1CCN(CCCCN2C(=O)C3CCCN3C2=O)CC1` (configuration not stated) returned a Ki of 7 nM.

`CCCCOc1ccccc1N1CCN(CCCN2C(=O)C3CCCN3C2=O)CC1` (configuration not stated): the Ki is 15 nM in experiment [1] and 6.4 nM in experiment [2].

In the case of `CC(C)C(=O)Nc1cccc(N2CCN(CCCN3C(=O)C4CCCCN4C3=O)CC2)c1` (configuration not stated), the Ki in experiment [1] stood at 776 nM; in experiment [2], 4430 nM.

Consider `CC(C)C(=O)Nc1cccc(N2CCN(CCCCN3C(=O)C4CCCN4C3=O)CC2)c1.Cl` (configuration not stated), for which the inhibitory constant (Ki) was found to be 193 nM in experiment [1] and 5425 nM in experiment [2].

Regarding `COc1ccccc1N1CCN(CCCN2CC(=O)N3CCCCC3C2=O)CC1` (configuration not stated), the figures for the Ki in experiment [1] and in experiment [2] were 143 nM and 29 nM, respectively.

Consider `CCCNC(=O)c1ccccc1N1CCN(CCCN2CC(=O)N3CCCCC3C2=O)CC1` (configuration not stated), for which the results for the Ki in experiment [1] and in experiment [2] were 4610 nM and 811 nM, respectively.

In turn, `CCCOC(=O)c1ccccc1N1CCN(CCCN2CC(=O)N3CCCC3C2=O)CC1` (configuration not stated) came in with a Ki in experiment [2] of 12 nM.

Take `N#Cc1ccccc1N1CCN(CCCN2CC(=O)N3CCCC3C2=O)CC1` (configuration not stated): the Ki in experiment [1] is 27 nM; in experiment [2] it was 17 nM.

Regarding `N#Cc1ccccc1N1CCN(CCCCN2CC(=O)N3CCCCC3C2=O)CC1` (configuration not stated), the figures for the Ki in experiment [1] and in experiment [2] were 15 nM and 30 nM, respectively.

As for `Cc1ccccc1N1CCN(CCCN2C(=O)C3CCCCN3C2=O)CC1` (configuration not stated), the Ki in experiment [1] was found to be 220 nM; in experiment [2], 5.7 nM.

On to `Cc1ccccc1N1CCN(CCCN2CC(=O)N3CCCC3C2=O)CC1` (configuration not stated), for which the Ki was found to be 48 nM in experiment [1] and 17 nM in experiment [2].

Take `O=C1C2CCCCN2C(=O)N1CCCCN1CCN(c2cccc(Br)c2)CC1` (configuration not stated): the Ki was 5.4 nM in experiment [1] and 5.9 nM in experiment [2].

In the case of `CCCNC(=O)c1ccccc1N1CCN(CCCCN2C(=O)C3CCCCN3C2=O)CC1` (configuration not stated), the Ki in experiment [1] worked out at 378 nM; in experiment [2], 521 nM.

Take `COc1ccccc1N1CCN(CCCCN2CC(=O)N3CCCC3C2=O)CC1` (configuration not stated): the Ki is 12 nM in experiment [1] and 25 nM in experiment [2].

As for `CCCCOc1ccccc1N1CCN(CCCCN2C(=O)C3CCCCN3C2=O)CC1` (configuration not stated), the inhibition constant Ki in experiment [1] was found to be 2.2 nM; in experiment [2], 5 nM.

For the compound `CCCNC(=O)c1ccccc1N1CCN(CCCN2C(=O)C3CCCN3C2=O)CC1` (configuration not stated), the Ki in experiment [1] is 808 nM; in experiment [2] it was 608 nM.

On to `O=C1C2CCCN2C(=O)CN1CCCCN1CCN(c2cccc(C(F)(F)F)c2)CC1` (configuration not stated), for which the Ki was 5.5 nM in experiment [1] and 72 nM in experiment [2].

As to `O=C1C2CCCCN2C(=O)CN1CCCN1CCN(c2cccc(C(F)(F)F)c2)CC1` (configuration not stated), the Ki in experiment [1] is 179 nM; in experiment [2] it was 339 nM.

Regarding `CC(C)C(=O)Nc1cccc(N2CCN(CCCCN3CC(=O)N4CCCCC4C3=O)CC2)c1` (configuration not stated), the Ki in experiment [1] was 198 nM; in experiment [2] it was 16140 nM.

For the compound `CCCCOc1ccccc1N1CCN(CCCCN2CC(=O)N3CCCC3C2=O)CC1` (configuration not stated), the Ki in experiment [1] is 8.7 nM; in experiment [2], 10.5 nM.

On to `Nc1cccc(N2CCN(CCCN3C(=O)C4CCCN4C3=O)CC2)c1` (configuration not stated), for which the inhibition constant Ki was 1180 nM in experiment [1] and 393 nM in experiment [2].

For `CCCNC(=O)c1ccccc1N1CCN(CCCCN2CC(=O)N3CCCC3C2=O)CC1` (configuration not stated), the Ki in experiment [1] is 1230 nM; in experiment [2] it was 1354 nM.

Regarding `O=C1C2CCCCN2C(=O)N1CCCCN1CCN(c2ccccc2Oc2ccccc2)CC1` (configuration not stated), the Ki was 0.6 nM in experiment [1] and 2.4 nM in experiment [2].

Turning to `Nc1cccc(N2CCN(CCCCN3C(=O)C4CCCCN4C3=O)CC2)c1` (configuration not stated), the figures for the Ki in experiment [1] and in experiment [2] were 68 nM and 231 nM, respectively.
